pIC50: −log10 of the molar value. Calls of active or inactive are those of the source. The calls are words filed in the database; no cut-off is given here.
Tests used:
HGC-27 = assay: Antiproliferative activity against human HGC-27 cells assessed as inhibition of cell growth incubated for 72 hrs by MTT assay; assay type: functional, cell-based; details: HGC-27, 72 h
In short: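 Antiproliferative screen in gastric cancer lines MGC-803, HGC-27 and BGC-823 by MTT assay; IC50 reported as mean ± SD.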

[1] = Selectivity index, ratio of IC50 for cytotoxicity against human GES1 cells to IC50 for antiproliferative activity against human MGC-803 cells; assay type: toxicity, cell-based; details: GES1 cells and MGC-803 cells, read-out: Ratio IC50
MGC-803 [2] = assay: Inhibition of colony formation in human MGC-803 cells at 1 uM incubated for 9 days by crystal violet staining based analysis relative to control; assay type: functional; details: MGC-803, 216 h, time 9 day
In short: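 Clonogenic assay: MGC-803 cells grown 9 days with 0, 1, 2 or 3 μM; colonies counted and inhibition rate calculated against untreated control; mean ± SD of three independent experiments.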

MGC-803 [3] = assay: Induction of apoptosis in human MGC-803 cells assessed as viable cells at 5 uM incubated for 24 hrs by Annexin V-FITC/PI staining based flow cytometric analysis (reference value: 90.3 %); assay type: functional; details: read-out: Activity
MGC-803 [4] = assay: Induction of apoptosis in human MGC-803 cells assessed as necrotic cells at 5 uM incubated for 24 hrs by Annexin V-FITC/PI staining based flow cytometric analysis (reference value: 2.0 %); assay type: functional
MGC-803 [5] = assay: Induction of apoptosis in human MGC-803 cells assessed as viable cells at 7.5 uM incubated for 24 hrs by Annexin V-FITC/PI staining based flow cytometric analysis (reference value: 90.3 %); assay type: functional; details: read-out: Activity
MGC-803 [6] = assay: Induction of apoptosis in human MGC-803 cells assessed as viable cells at 5 uM incubated for 48 hrs by Annexin V-FITC/PI staining based flow cytometric analysis (reference value: 96.7 %); assay type: functional; details: read-out: Activity
MGC-803 [7] = assay: Induction of apoptosis in human MGC-803 cells assessed as early apoptotic cells at 5 uM incubated for 48 hrs by Annexin V-FITC/PI staining based flow cytometric analysis (reference value: 2.5 %); assay type: functional
MGC-803 [8] = assay: Induction of apoptosis in human MGC-803 cells assessed as early apoptotic cells at 7.5 uM incubated for 48 hrs by Annexin V-FITC/PI staining based flow cytometric analysis (reference value: 2.5 %); assay type: functional
MGC-803 [9] = assay: Induction of apoptosis in human MGC-803 cells assessed as late apoptotic cells at 7.5 uM incubated for 48 hrs by Annexin V-FITC/PI staining based flow cytometric analysis (reference value: 0.5 %); assay type: functional
MGC-803 [10] = assay: Induction of apoptosis in human MGC-803 cells assessed as viable cells at 10 uM incubated for 48 hrs by Annexin V-FITC/PI staining based flow cytometric analysis (reference value: 96.7 %); assay type: functional; details: read-out: Activity
MGC-803 [11] = assay: Induction of apoptosis in human MGC-803 cells assessed as necrotic cells at 10 uM incubated for 48 hrs by Annexin V-FITC/PI staining based flow cytometric analysis (reference value: 0.3 %); assay type: functional
MGC-803 [12] = assay: Induction of apoptosis in human MGC-803 cells assessed as total apoptotic cells at 10 uM incubated for 48 hrs by Annexin V-FITC/PI staining based flow cytometric analysis relative to control; assay type: functional
MGC-803 [13] = assay: Cell cycle arrest in human MGC-803 cells assessed as G0/G1 phase cells at 7.5 uM incubated for 24 hrs by RNase/PI staining based flow cytometric analysis (reference value: 54.99%); assay type: functional
MGC-803 [14] = assay: Induction of apoptosis in human MGC-803 cells assessed as decrease in Bcl-2 protein expression at 5 to 10 uM incubated for 24 hrs by Western blot analysis; assay type: functional, cell-based; details: dose 5-10 µM
In short: (§1)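 After 24 h exposure of MGC-803 cells, Bcl-2, Mcl-1, Bax and cytochrome c release assessed by Western blot with band quantitation; mean ± SD from three independent experiments.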

MGC-803 [15] = assay: Induction of apoptosis in human MGC-803 cells assessed as activation of cytochrome C release from mitochondria to cytoplasm incubated for 24 hrs by Western blot analysis; assay type: functional, cell-based; details: dose 5-10 µM; in short: as §1
MGC-803 [16] = assay: Induction of mitochondrial dysfunction in human MGC-803 cells assessed as upregulation of cleaved PARP expression at 5 to 10 uM incubated for 24 hrs by Western blot analysis; assay type: functional, cell-based; details: dose 5-10 µM
In short: (§2)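 Western blot of caspase 9, 3, 7, PARP and γH2A.X in MGC-803 lysates after 24 h exposure to 5, 7.5 or 10 μM; band quantitation; mean ± SD from three independent experiments.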

MGC-803 [17] = assay: Induction of mitochondrial dysfunction in human MGC-803 cells assessed as upregulation of gammaH2AX expression at 5 to 10 uM incubated for 24 hrs by Western blot analysis; assay type: functional, cell-based; details: dose 5-10 µM; in short: as §2
MGC-803 [18] = assay: Induction of mitochondrial dysfunction in human MGC-803 cells assessed as downregulation of procaspase-3 expression at 5 to 10 uM incubated for 24 hrs by Western blot analysis; assay type: functional, cell-based; details: dose 5-10 µM; in short: as §2
[19] = Activation of MAPK pathway in human MGC-803 cells assessed as change in JNK total expression at 5 to 10 uM incubated for 24 hrs by Western blot analysis; assay type: cell-based; details: dose 5-10 µM
[20] = Activation of MAPK pathway in human MGC-803 cells assessed as change in phosphorylated Erk1/2 expression at 5 to 10 uM incubated for 24 hrs by Western blot analysis; assay type: cell-based; details: dose 5-10 µM
MGC-803 [21] = assay: Antiproliferative activity against human MGC-803 cells assessed as decrease in cell viability at 10 uM preincubated with SB203580 for 4 hrs followed by compound addition and measured after 24 hrs by MTT assay; assay type: functional, cell-based
In short: (§3)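 MGC-803 cells pre-incubated 4 h with SB203580 (4 μM) or SP600125 (20 μM), then exposed to 10 μM test compound for 24 h; viability by MTT, expressed as percent of control. Mean ± SD, three independent experiments.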

MGC-803 [22] = assay: Antiproliferative activity against human MGC-803 cells assessed as decrease in cell viability at 10 uM preincubated with SP600125 for 4 hrs followed by compound addition and measured after 24 hrs by MTT assay; assay type: functional, cell-based; in short: as §3
MGC-803 [23] = assay: Antitumor activity against human MGC-803 cells xenografted in SCID mouse assessed as decrease in average tumor weight at 25 mg/kg, IG administered for 21 days relative to control; assay type: functional; parameters: scale not given: the % may be the effect or the level left; details: time 21 day
In short: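 MGC-803 cells implanted subcutaneously on the right side of SCID mice; dosed at 12.5 or 25 mg/kg in 0.5% CMC-Na (vehicle control) for 21 days. Body weight and tumor size recorded periodically; tumors excised and weighed at end. Means ± SD.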

[24] = Toxicity in SCID mouse xenografted with human MGC-803 cells assessed as effect on heart at 12.5 to 25 mg/kg, IG administered for 21 days by H&E staining based histopathological analysis; assay type: organism-based; details: in vivo, po, 504 h, dose 12.5-25 mg/kg, time 21 day
In short: (§4)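 SCID mice bearing subcutaneous MGC-803 xenografts (right side) dosed with 12.5 or 25 mg/kg over 21 days, 0.5% CMC-Na vehicle as control; body weight and tumor size monitored periodically; major organs examined histopathologically at end; means ± SD.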

[25] = Toxicity in SCID mouse xenografted with human MGC-803 cells assessed as effect on lung at 12.5 to 25 mg/kg, IG administered for 21 days by H&E staining based histopathological analysis; assay type: organism-based; details: in vivo, po, 504 h, dose 12.5-25 mg/kg, time 21 day; in short: as §4

Cc1cc(N2CC[C@@H](C)[C@@H](N(C)c3ncnc4[nH]ccc34)C2)n2nc(SCc3ccc(C(F)(F)F)cc3)nc2n1
pIC50 (HGC-27): 5.02
selectivity ratio [1]: 6.5
inhibition at 1 µM (MGC-803 [2]): 31%
viability at 5 µM (MGC-803 [3]): 81.7%
Activity (MGC-803 [4]): 4%
viability at 7.5 µM (MGC-803 [5]): 69.2%
viability at 5 µM (MGC-803 [6]): 73.4%
Activity (MGC-803 [7]): 8.5%
Activity (MGC-803 [8]): 8.8%
Activity (MGC-803 [9]): 67.5%
viability at 10 µM (MGC-803 [10]): 17%
Activity (MGC-803 [11]): 0.9%
Activity (MGC-803 [12]): 82.1%
Activity (MGC-803 [13]): 56.42%
Activity (MGC-803 [14]): Active
Activity (MGC-803 [15]): Dose-Dependent Effect
Activity (MGC-803 [16]): Active
Activity (MGC-803 [17]): Active
Activity (MGC-803 [18]): Active
Activity [19]: inactive
Activity [20]: inactive
Activity (MGC-803 [21]): inactive
Activity (MGC-803 [22]): inactive
Activity (MGC-803 [23]): 53%
Activity [24]: Non-Toxic
Activity [25]: Non-Toxic

From ChEMBL document CHEMBL5244249, “Discovery of tofacitinib derivatives as orally active antitumor agents based on the scaffold hybridization strategy” (Eur J Med Chem, 2020)
